Assay [1] relates to MGC-803. As to the kind of experiment: Induction of apoptosis in human MGC-803 cells assessed as increase in Bak expression at 0.5 to 2.5 uM measured after 24 hrs by Western blot analysis. The conditions noted are these: dose 0.5-2.5 µM. On the technique in general: A western blot detects proteins with antibodies after separation by electrophoresis.
Assay [2] relates to MGC-803. The assay is described as follows: Induction of apoptosis in human MGC-803 cells assessed as increase in nuclear chromatin condensation at 0.5 to 2.5 uM incubated for 24 hrs by Hoechst 33258 staining based analysis. The class given is functional, cell-based. The conditions noted are these: dose 0.5-2.5 µM. Put shortly: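 Cells in six-well plates were treated for the indicated time, then fixed 10 min in 4% paraformaldehyde and washed twice in PBS. Nuclei were stained 5 min with Hoechst 33258, washed twice in PBS and examined by fluorescence microscopy.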

Assay [3] deals with MGC-803. As to the kind of experiment: Induction of apoptosis in human MGC-803 cells assessed as late apoptotic cells at 1 uM measured after 24 hrs by Annexin-V/propidium iodide staining-based flow cytometric analysis (Rvb =0.93%). For orientation: A flow cytometer gives signals particle by particle.
The test system of assay [4] is MGC-803. As to the kind of experiment: Induction of apoptosis in human MGC-803 cells assessed as necrotic cells at 1 uM measured after 24 hrs by Annexin-V/propidium iodide staining-based flow cytometric analysis (Rvb =6.05%).
Assay [5] concerns MGC-803. The assay is described as follows: Induction of apoptosis in human MGC-803 cells assessed as increase in MDM2 protein expression upto 2.5 uM incubated for 24 hrs by Western blot analysis. The class given is functional, cell-based. The conditions noted are these: dose microM <=2.5, time 24.0 hrs. Put shortly: (§1)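 MGC-803 cells (2×10^6) cultured overnight, then exposed 24 h to 0.5, 1.0 or 2.5 μM, or 5.0 μM for the reference agent. Lysates were resolved by SDS-PAGE, transferred to PVDF and probed with primary antibodies. Detection used AP-linked anti-rabbit IgG and ECL. β-actin served as loading control.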

Assay [6] has as its system MGC-803. The assay is described as follows: Induction of apoptosis in human MGC-803 cells assessed as increase in CDK4 protein expression upto 2.5 uM incubated for 24 hrs by Western blot analysis. The assay is classed as functional, cell-based. The conditions noted are these: dose microM <=2.5, time 24.0 hrs. Put shortly: as §1
Assay [7] deals with MGC-803. As to the kind of experiment: Induction of apoptosis in human MGC-803 cells assessed as necrotic cells at 0.5 uM measured after 24 hrs by Annexin-V/propidium iodide staining-based flow cytometric analysis (Rvb =6.05%).
In assay [8] the test system is MGC-803. The assay is described as follows: Induction of apoptosis in human MGC-803 cells assessed as cell shrinkage at 0.5 to 2.5 uM incubated for 24 hrs by Hoechst 33258 staining based analysis. The class given is functional. The conditions noted are these: dose 0.5-2.5 µM. In outline:
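MGC-803 cells treated in six-well plates, fixed in 4% paraformaldehyde for 10 min, washed, stained with Hoechst 33258 for 5 min, and examined for nuclear morphology by fluorescence microscopy.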

For assay [9], the system named is MGC-803. The assay is described as follows: Induction of apoptosis in human MGC-803 cells assessed as viable cells at 0.5 uM measured after 24 hrs by Annexin-V/propidium iodide staining-based flow cytometric analysis (Rvb =92.2 %). The conditions noted are these: MGC-803, 24 h.
Assay [10] deals with DU-145. The assay is described as follows: Cytotoxicity against human DU145 cells expressing mutant type p53 assessed as reduction in cell viability preincubated for 48 hrs and measured after 4 hrs by MTT assay. The class given is functional, cell-based. Put shortly: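 MTT assay. Cells grown in DMEM (T24, MGC-803, A549, HL-7702), RPMI-1640 (DU145) or DMEM-F12 (PC-3), each with 10% FBS. Exposed to 1.25–20 µM in medium with 1% DMSO for 48 h, then MTT for 4 h. Formazan dissolved in DMSO and read at 570 nm. Five wells per concentration; means ± SD of independent repeats.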

For assay [11], the system named is MGC-803. The assay is described as follows: Induction of apoptosis in human MGC-803 cells assessed as early apoptotic cells at 2.5 uM measured after 24 hrs by Annexin-V/propidium iodide staining-based flow cytometric analysis (Rvb =0.84%).
The subject of assay [12] is MGC-803. The assay is described as follows: Cell cycle arrest in human MGC-803 cells assessed as accumulation at G2/M phase at 0.125 uM after 48 hrs by propidium iodide staining-based flow cytometric analysis (reference value: 7.94%). The class given is functional.
The subject of assay [13] is MGC-803. The assay is described as follows: Induction of apoptosis in human MGC-803 cells assessed as decrease in Bcl-2 expression at 0.5 to 2.5 uM measured after 24 hrs by Western blot analysis. The class given is functional, cell-based. The conditions noted are these: dose 0.5-2.5 µM. In outline: (§2)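 MGC-803 cells (2×10^6) plated overnight, then treated for 24 h at 0.5, 1.0 or 2.5 µM (test agent) or 5.0 µM (comparator). Whole-cell lysates separated by SDS-PAGE, transferred to PVDF and probed with primary antibodies. AP-linked anti-rabbit IgG, ECL detection, β-actin loading control. Representative of three experiments.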

The test system of assay [14] is DNA. As to the kind of experiment: Binding affinity to Escherichia coli pBR322 DNA assessed as intercalation upto 100 uM by agarose gel electrophoresis assay. The conditions noted are these: dose microM <=100. The assay is classed as nucleic-acid assay. In outline: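 pBR322 plasmid DNA incubated with compound at 50, 100 or 200 µM for 3 h in TAE buffer. Reaction stopped with loading buffer. Run on 1% agarose gel, stained with ethidium bromide, imaged under UV transillumination. Lane controls: DNA with 1% DMSO (negative), DNA with EB (positive).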

Assay [15] concerns MGC-803. The assay is described as follows: Induction of apoptosis in human MGC-803 cells assessed as viable cells at 1 uM measured after 24 hrs by Annexin-V/propidium iodide staining-based flow cytometric analysis (Rvb =92.2 %). The conditions noted are these: MGC-803, 24 h.
Assay [16] relates to MGC-803. As to the kind of experiment: Induction of DNA damage in human MGC-803 cells assessed as increase in p53 level at 2.5 uM measured after 24 hrs by Western blot analysis. The class given is functional, cell-based. Put shortly:
as §2

Assay [17] relates to MGC-803. The assay is described as follows: Induction of DNA damage in human MGC-803 cells assessed as increase in gamma H2AX at 2.5 uM measured after 24 hrs by Western blot analysis. The class given is functional, cell-based. Put shortly: as §2
The test system of assay [18] is MGC-803. The assay is described as follows: Cell cycle arrest in human MGC-803 cells assessed as accumulation at S phase at 0.5 uM after 48 hrs by propidium iodide staining-based flow cytometric analysis (reference value: 45.1 %). The assay is classed as functional.
The nature of assay [19]: Induction of mitochondria membrane potential loss in human MGC-803 cells assessed as increase in green fluorescence at 0.5 uM incubated 24 hrs by JC-1 probe based flow cytometry analysis (reference value: 4.67%). The assay is classed as functional.
Assay [20] has as its system MGC-803. The assay is described as follows: Induction of apoptosis in human MGC-803 cells assessed as activation of caspase 3 at 2.5 uM incubated for 24 hrs by flow cytometric analysis (reference value: 1.47%). The assay is classed as functional.
In assay [21] the test system is MGC-803. As to the kind of experiment: Induction of apoptosis in human MGC-803 cells assessed as early apoptotic cells at 1 uM measured after 24 hrs by Annexin-V/propidium iodide staining-based flow cytometric analysis (Rvb =0.84%).
The test system of assay [22] is MGC-803. The assay is described as follows: Cell cycle arrest in human MGC-803 cells assessed as accumulation at S phase at 0.125 uM after 48 hrs by propidium iodide staining-based flow cytometric analysis (reference value: 45.1 %). The assay is classed as functional.
The subject of assay [23] is MGC-803. The assay is described as follows: Induction of apoptosis in human MGC-803 cells assessed as viable cells at 2.5 uM measured after 24 hrs by Annexin-V/propidium iodide staining-based flow cytometric analysis (Rvb =92.2 %). The conditions noted are these: MGC-803, 24 h.

pIC50: −log10 of the molar value. Activity calls are given as the source filed them. The calls are words filed in the database; no cut-off is given here.

With `NCCCCNc1nc(/C=C/c2ccc([N+](=O)[O-])cc2)nc2ccccc12`, the result in assay [1] was inactive. For the same molecule, the outcome in assay [2], in assay [5], in assay [6], in assay [8], in assay [13] and in assay [14] was Active. For the same molecule, the outcome in [16] and in [17] was Active. In addition, the Activity in assay [3] is given as 16%; in assay [4], 2.21%; in assay [7], 8.13%; in assay [11], 28%; in [12] it was 18.16%; in assay [18], 25.89%. Also, the Activity turned out to be 8.91% in assay [19], 22.98% in assay [20], 27.5% in assay [21] and 46.45% in assay [22]. The viability (in general, a per cent measure of how many cells are alive, often set against a control) at 0.5 µM in assay [9] was 71%. Also, in assay [10], the pIC50 (as a rule, the IC50 on a negative log10 scale, so that one unit is a factor of ten) was 5.38. Moreover, in [15], the viability at 1 µM worked out at 55.3%. In assay [23], the viability at 2.5 µM was determined as 14.8%.

These data come from ChEMBL document CHEMBL4680124, “2-Styryl-4-aminoquinazoline derivatives as potent DNA-cleavage, p53-activation and in vivo effective anticancer agents” (Eur J Med Chem, 2020).
